# Ends that are not written are not given here.
# How the values were obtained:
# [1] = DIO-NASH biopsy-confirmed mouse model; assay type: in vivo
# Method in brief: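 Male C57BL/6JRj mice fed AMLN diet (40% fat with trans-fat, 20% fructose, 2% cholesterol) for 33 weeks, then liver-biopsied. Only mice with steatosis score ≥2 and fibrosis stage ≥F1 were stratified into groups (n=12-13). Groups received vehicle or test compound at 10 or 30 mg/kg for a further 12 weeks.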
# [2] = CDHFD-induced NASH and fibrosis mice; assay type: in vivo, mouse
# [3] = test system: isolated diabetic mouse hearts; test: Langendorff-perfused db/db hearts, stable isotope analysis; details: 10 μM Cariporide
# SD rat islets = test: Perifusion of rat islets, GSIS; assay type: cell-based; details: for potentiation of GSIS at low concentrations: 10-100 pM
# [4] = 6-day s.c. GIP infusion crossover study, T1D; assay type: in vivo, human
# [5] = test system: obese T2DM and lean subjects; test: GIP infusion, tissue blood flow; assay type: in vivo, human
# [6] = test system: obese men without diabetes; test: FLT-PET/MRI and pancreatic enzymes during liraglutide; assay type: in vivo, human
# Rev-erbα = Rev-erbα agonist and antagonist in beta cells and human islets; assay type: cell-based; details: glucotoxicity or cytokines; antagonist or siRNA
# Method in brief: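 Cells used were rat INS-1E, human EndoC-βH1 and human islets. Rev-erbα was modulated with agonist, antagonist or siRNA knock-down. Stress was glucotoxicity (INS-1E, EndoC-βH1) or cytokines (INS-1E, human islets). Glucose-induced insulin secretion was read by HTRF, apoptosis as cleaved caspase-3, and Rev-erbα protein by western blot.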
# [7] = test system: mouse hypothalamic (mHypoA) and human (SH-SY5Y) neuronal cells; test: Resistin overexposure of neuronal cells; assay type: cell-based; details: for resistin-dependent neuronal inflammation and IR: pharmacological inhibition
# [8] = test system: patients with type 2 diabetes; test: Network meta-analysis of antidiabetic medications on blood pressure; design: species or system human; details: network meta-analysis
# [9] = 12 week L-carnitine treatment in type 2 diabetes patients; assay type: in vivo, human; details: after 12 weeks
# Method in brief: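 32 patients with type 2 diabetes treated with L-carnitine for 12 weeks, with plasma free carnitine checked for compliance. Two-step hyperinsulinemic-euglycemic clamp (10 then 40 mU/m2/min) with D-[6,6-2H2]-glucose tracer gave hepatic (EGP suppression) and peripheral sensitivity. Vastus lateralis acetylcarnitine by T1-edited long-TE (350 ms) 1H-MRS at rest and after 30 min cycling at 70% Wmax. IHL by 1H-MRS. All measured before and after.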
# [10] = 48-week tofogliflozin vs glimepiride trial in T2D with NAFLD; assay type: in vivo, human; details: after 48 weeks; for AST: baseline 55.4 ± 41.8 / 49.7 ± 46.8; for ALT: baseline 72.2 ± 60.5 / 76.4 ± 77.8; for body weight: baseline 78.7 ± 17.7 / 81.3 ± 19.2; for HbA1c: baseline tofogliflozin 8.0 ± 0.5, glimepiride 8.4 ± 0.9
# [11] = Nasal vs injectable glucagon, insulin-induced hypoglycaemia; assay type: in vivo, human
# [12] = Insulin icodec vs IGlar U100 26-week phase 2 trial; assay type: in vivo, human
# Method in brief: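 Randomized, double-blind, double-dummy, treat-to-target phase 2 trial lasting 26 weeks. Participants were insulin-naïve adults with T2D and HbA1c 7.0-9.5% on metformin ± DPP4i, randomized 1:1 (n=247). Starting doses were 70 U once weekly or 10 U once daily, titrated weekly to a pre-breakfast SMBG target of 3.9-6.0 mmol/L. The primary endpoint was HbA1c change from baseline to week 26; FPG and mean weekly dose over the last two weeks were secondary.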
# [13] = EXSCEL post-hoc analysis, eGFR slope and UACR; assay type: in vivo, human
# [14] = resistin overexposure, neuronal cells
molecule,measurement,setting,value
O=S(=O)(Nc1cc(Cl)c(Oc2cnc3ccccc3c2)c(Cl)c1)c1ccc(Cl)cc1Cl [CHS-131],lower plasma aspartate transaminase,[1]; high dose,29%
same,lower total cholesterol,[1]; high dose,20%
same,increase of plasma adiponectin,[1]; high dose 30 mg/kg,137%
same,lower plasma alanine transaminase,"[1]; high dose 30 mg/kg, 12 weeks",37%
same,increase of plasma adiponectin,[1]; low dose 10 mg/kg,114%
same,Galectin-3,[1]; trend,-18%
same,hydroxyproline,[1]; trend,-28%
"O=C(O)c1ccnc(N2CC(O)(c3ccc(OCc4c(-c5c(Cl)cccc5Cl)noc4C4CC4)cc3Cl)C2)c1 [CIL, Cilofexor]",hepatic TG vs vehicle,"[2]; CDHFD 14 weeks, treatment last 6 weeks",2.6%
same,collagen-1α1 gene expression vs vehicle,"[2]; mouse, in vivo",-37.5%
same,hepatic F4/80 gene expression vs vehicle,"[2]; mouse, in vivo",-1.6%
same,hepatic IL-1β gene expression vs vehicle,"[2]; mouse, in vivo",-37.5%
same,hepatic TBARS vs vehicle,"[2]; mouse, in vivo",11.0%
same,hepatic hydroxyproline vs vehicle,"[2]; mouse, in vivo",-13.7%
CC(C)c1ccc(C(=O)NC(=N)N)cc1S(C)(=O)=O [Cariporide],Empa effects on lactate labeling and G6P,[3],mitigated
CC[C@H](C)[C@H](NC(=O)[C@H](CO)NC(=O)[C@H](Cc1ccc(O)cc1)NC(=O)[C@H](CC(=O)O)NC(=O)[C@H](CO)NC(=O)[C@@H](NC(=O)[C@H](Cc1ccccc1)NC(=O)[C@@H](NC(=O)CNC(=O)[C@H](CCC(=O)O)NC(=O)[C@H](C)NC(=O)[C@@H](N)Cc1ccc(O)cc1)[C@@H](C)O)[C@@H](C)CC)C(=O)N[C@@H](C)C(=O)N[C@@H](CCSC)C(=O)N[C@@H](CC(=O)O)C(=O)N[C@@H](CCCCN)C(=O)N[C@H](C(=O)N[C@@H](Cc1c[nH]cn1)C(=O)N[C@@H](CCC(N)=O)C(=O)N[C@@H](CCC(N)=O)C(=O)N[C@@H](CC(=O)O)C(=O)N[C@@H](Cc1ccccc1)C(=O)N[C@H](C(=O)N[C@@H](CC(N)=O)C(=O)N[C@@H](Cc1c[nH]c2ccccc12)C(=O)N[C@@H](CC(C)C)C(=O)N[C@@H](CC(C)C)C(=O)N[C@@H](C)C(=O)N[C@@H](CCC(N)=O)C(=O)N[C@@H](CCCCN)C(=O)NCC(=O)N[C@@H](CCCCN)C(=O)N[C@@H](CCCCN)C(=O)N[C@@H](CC(N)=O)C(=O)N[C@@H](CC(=O)O)C(=O)N[C@@H](Cc1c[nH]c2ccccc12)C(=O)N[C@@H](CCCCN)C(=O)N[C@@H](Cc1c[nH]cn1)C(=O)N[C@@H](CC(N)=O)C(=O)N[C@H](C(=O)N[C@H](C(=O)N[C@@H](CCC(N)=O)C(=O)O)[C@@H](C)O)[C@@H](C)CC)C(C)C)[C@@H](C)CC [GIP],potentiation of GSIS at low concentrations,SD rat islets,potentiated GSIS
same,increase of daytime time in range (3.9-[…]) vs placebo,"[4]; 6 pmol/kg/min s.c., 6 days, mean ± SEM",160 ± 74 min/day
same,decrease of 24-hour diastolic blood pressure,[4]; in vivo,3.1 ± 1.3 mmHg
same,decrease of 24-hour systolic blood pressure,[4]; in vivo,5.8 ± 2.6 mmHg
same,SAT blood flow increase from baseline,"[5]; GIP infusion, operated subjects",143%
same,VAT blood flow increase from baseline,"[5]; GIP-infusion, control",234%
same,SAT blood flow increase from baseline,"[5]; GIP-infusion, controls",385%
same,SAT blood flow increase from baseline,"[5]; GIP-infusion, obese",119%
same,VAT blood flow increase from baseline,"[5]; GIP-infusion, obese",105%
CCCCCCCCCCCCCCCC(=O)N[C@@H](CCC(=O)NCCCC[C@H](NC(=O)[C@H](C)NC(=O)[C@H](C)NC(=O)[C@H](CCC(N)=O)NC(=O)CNC(=O)[C@H](CCC(=O)O)NC(=O)[C@H](CC(C)C)NC(=O)[C@H](Cc1ccc(O)cc1)NC(=O)[C@H](CO)NC(=O)[C@H](CO)NC(=O)[C@@H](NC(=O)[C@H](CC(=O)O)NC(=O)[C@H](CO)NC(=O)[C@@H](NC(=O)[C@H](Cc1ccccc1)NC(=O)[C@@H](NC(=O)CNC(=O)[C@H](CCC(=O)O)NC(=O)[C@H](C)NC(=O)[C@@H](N)Cc1cnc[nH]1)[C@@H](C)O)[C@@H](C)O)C(C)C)C(=O)N[C@@H](CCC(=O)O)C(=O)N[C@@H](Cc1ccccc1)C(=O)N[C@H](C(=O)N[C@@H](C)C(=O)N[C@@H](Cc1c[nH]c2ccccc12)C(=O)N[C@@H](CC(C)C)C(=O)N[C@H](C(=O)N[C@@H](CCCNC(=N)N)C(=O)NCC(=O)N[C@@H](CCCNC(=N)N)C(=O)NCC(=O)O)C(C)C)[C@@H](C)CC)C(=O)O [Liraglutide],change in mean FLT-uptake in pancreatic tissue,[6]; after four weeks,+0.08
same,change in pancreatic volume,"[6]; baseline to six weeks, MRI",+0.2 cm^3
same,change in maximum FLT-uptake,[6]; titration period,+0.3
CCOC(=O)C1Cc2ccccc2CN1C(=O)c1ccc(SC)s1 (stereo not drawn) [SR8278],attenuation of beta-cell apoptosis,Rev-erbα,~ 30%
CCOC(=O)C1=CCCC[C@H]1S(=O)(=O)Nc1ccc(F)cc1Cl [TAK-242],resistin-dependent neuronal inflammation and IR,[7],prevents
Cc1ccc([C@@H]2O[C@H](CO)[C@@H](O)[C@H](O)[C@H]2O)cc1Cc1ccc(-c2ccc(F)cc2)s1 [canagliflozin],"diastolic blood pressure, mean difference versus placebo",[8],-1.42 mmHg
"C[N+](C)(C)C[C@H](O)CC(=O)[O-] [carnitine, L-carnitine]",resting skeletal muscle acetylcarnitine,[9]; before 1.18±0.13,1.54±0.17 mmol/kgww
same,post-exercise skeletal muscle acetylcarnitine,[9]; before 3.70±0.22,4.53±0.30 mmol/kgww
same,plasma glucose,[9]; before 8.1±0.3,7.7 ± 0.3 mmol/L
same,ΔRd (peripheral insulin sensitivity),[9]; before 10.53±1.85,13.83 ± 2.02 µmol/kg/min
same,intrahepatic lipid content (IHL),[9]; before 14.7±2.6,12.8±2.2%
same,EGP suppression (hepatic insulin sensitivity),[9]; before 31.9 ±2.9,39.9±3.2%
CCOc1ccc(Cc2cc([C@@H]3O[C@H](CO)[C@@H](O)[C@H](O)[C@H]3O)ccc2Cl)cc1 [dapagliflozin],increase in hepatic lipid content (HCL),"CON-D and T2DM-D, non-significant",20%
same,decrease in hepatic glycogen,"T2DM-D, T2DM-P -6±0.02",-10±0.02%
same,glycogenolysis,both groups,no impact
same,EGP higher following administration,single dose 10mg,25%
same,"diastolic blood pressure, mean difference versus placebo",[8],-1.48 mmHg
CCC1=C(C)CN(C(=O)NCCc2ccc(S(=O)(=O)NC(=O)N[C@H]3CC[C@H](C)CC3)cc2)C1=O [glimepiride],AST,[10],52.3 ± 37.6 IU/L
same,ALT,[10],78.9 ± 68.7 IU/L
same,body weight,[10],81.9 ± 21.1 kg
same,HbA1c,[10],7.5 ± 0.6%
CCCCCCC(=O)CCCCCC/C=C/C[C@@H](O)[C@H](O)[C@@](N)(CO)C(=O)O [myriocin],resistin-dependent neuronal inflammation and IR,[7],prevents
CCc1ccc(Cc2ccc3c(c2)[C@]2(OC3)O[C@H](CO)[C@@H](O)[C@H](O)[C@H]2O)cc1 [tofogliflozin],stage score,[10]; baseline 1.6 ± 1.1,1.1 ± 1.3
same,grade score,[10]; baseline 1.7 ± 0.9,0.9 ± 0.8
same,AST,[10],27.2 ± 22.4 IU/L
same,ALT,[10],33.1 ± 31.5 IU/L
same,body weight,[10],73.3 ± 18.3 kg
same,HbA1c,[10],6.9 ± 1.2%
same,steatosis score,[10]; tofogliflozin baseline 2.0 ± 0.7,1.2 ± 0.4
GIP(3-30),insulin secretion in response to glucose alone,SD rat islets; receptor antagonists,not reduced
glucagon [injectable glucagon],geometric least square mean maximal blood glucose (BGMAX),[11]; in vivo,11.4 mmol/L
same,headache,[11]; in vivo,5.8%
same,mean time to treatment success,[11]; in vivo,10.4 min
same,nausea,[11]; in vivo,28.8%
same,vomiting,[11]; in vivo,11.5%
same,patients achieving treatment success,"[11]; within 15 minutes, T1D or T2D",97.0%
"glucagon-like peptide-1 (HAEGTFTSDVSSYLEGQAAKEFIAWLVKGR; ends and bridges not checked; UniProt P01275 98-127, looked up) [GLP-1]",potentiation of GSIS at low concentrations,SD rat islets,no such effect
insulin glargine U100 [IGlar U100],estimated mean HbA1c at week 26,"[12]; baseline 8.1 icodec, 8.0 IGlar U100",6.9%
same,estimated mean FPG at week 26,[12]; in vivo,7.05 mmol/L
same,"estimated mean weekly insulin dose, last two weeks",[12]; in vivo,284 U/week
same,level 2 and 3 hypoglycaemia,[12]; on-treatment period,46 events per 100 patient years of exposure
same,estimated mean change in HbA1c from baseline,[12]; week 26,-1.15 %-points
once-weekly exenatide [EQW],reduction of UACR vs placebo,[13]; baseline UACR>30 mg/g,28.2%
same,reduction of UACR vs placebo,[13]; baseline UACR>100 mg,22.5%
same,eGFR slope vs placebo,"[13]; baseline UACR>100mg/g, 95% CI 0.24-1.34",+0.79 mL/min/1.73m2/year
same,reduction of UACR vs placebo,[13]; baseline UACR>200 mg,34.5%
same,eGFR slope vs placebo,"[13]; baseline UACR>200mg/g, 95% CI 0.57-2.06",+1.32 mL/min/1.73m2/year
"resistin: ""circulating factors originated from adipose tissue and immune cells""; ""a key mediator linking obesity to IR"" (protein, UniProt Q9HD89 19-108, looked up) Resistin: KTLCSMEEAINERIQEVAGSLIFRAISSIGLECQSVTSRGDLATCPRGFAVTGCTCGSACGSWDVRAETTCHCQCAGMDWTGARCCRVQP",increased expression of IL6,[7]; [14],89.93%
same,inhibition of insulin-dependent phosphorylation of Akt,[7]; [14],40.6%

# — publication PMC7445463 (Diabetologia, 2020)
